Reference: ChEMBL document CHEMBL1641377, “Discovery of novel, potent, selective, and orally active human glucagon receptor antagonists containing a pyrazole core” (Bioorg Med Chem Lett, 2011)
Active and inactive are the calls of the source. No cut-off for these calls is given here.

Assays:
[1] = Plasma concentration in rhesus monkey at 10 mg/kg, po after 4 hrs; assay type: ADME, organism-based, Macaca mulatta; design: dose 10 mg/kg, route oral
Method in brief: (§1)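 Overnight-fasted rhesus monkeys received the oral dose 4 h before the glucagon challenge (15 µg/kg im, time zero). Plasma drug level was sampled at the time of the challenge (t = 0, n = 4). Plasma glucose was then followed every 10 min and expressed as the change from time zero.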

Glucagon receptor [2] = molecular target: T1, Glucagon receptor (Homo sapiens, UniProt P47871); experiment: Displacement of [125I]glucagon from human GCGR expressed in CHO cells; assay type: cell-based
T1 sequence (P47871 whole entry): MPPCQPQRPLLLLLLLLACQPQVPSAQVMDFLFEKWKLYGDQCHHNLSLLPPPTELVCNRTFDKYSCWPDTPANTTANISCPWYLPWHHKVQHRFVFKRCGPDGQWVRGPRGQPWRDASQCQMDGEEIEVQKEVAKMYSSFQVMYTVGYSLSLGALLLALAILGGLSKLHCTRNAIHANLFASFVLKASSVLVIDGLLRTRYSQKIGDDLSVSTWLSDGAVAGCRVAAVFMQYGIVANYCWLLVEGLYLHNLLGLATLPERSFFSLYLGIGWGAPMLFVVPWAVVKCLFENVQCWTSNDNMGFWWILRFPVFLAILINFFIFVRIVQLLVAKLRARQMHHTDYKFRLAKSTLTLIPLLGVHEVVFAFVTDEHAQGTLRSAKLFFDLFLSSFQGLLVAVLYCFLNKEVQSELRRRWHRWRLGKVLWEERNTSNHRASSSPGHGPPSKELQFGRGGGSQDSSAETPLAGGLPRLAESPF
Method in brief: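 Binding inhibition of 125I-glucagon to human GCGR expressed in CHO cell membranes; IC50 reported, n given where replicated.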

[3] = Plasma concentration in dog at 1 to 10 mg/kg, iv after 30 mins; assay type: ADME, organism-based, Canis lupus familiaris; design: dose 1-10 mg/kg, route intravenous
Canis familiaris [4] = experiment: Dose normalized AUC in dog at 2 mg/kg, po; assay type: ADME, organism-based, Canis lupus familiaris; design: dose 2 mg/kg, route oral; settings: in vivo
Mus musculus [5] = experiment: In vivo occupancy of human GCGR transfected in mouse at 10 mg/kg after 3 hrs; assay type: functional
Method in brief: (§2)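 In vivo receptor occupancy measured in hGCGR transgenic mice after oral dosing, at 1 h post-dose (30 and 10 mpk) and in a separate experiment at 1, 3 and 8 h after 10 mpk.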

Cytochrome P450 2D6 = Cytochrome P450 2D6 (Homo sapiens, UniProt P10635); experiment: Inhibition of CYP2D6; assay type: ADME
Chain of Cytochrome P450 2D6 (P10635 whole entry): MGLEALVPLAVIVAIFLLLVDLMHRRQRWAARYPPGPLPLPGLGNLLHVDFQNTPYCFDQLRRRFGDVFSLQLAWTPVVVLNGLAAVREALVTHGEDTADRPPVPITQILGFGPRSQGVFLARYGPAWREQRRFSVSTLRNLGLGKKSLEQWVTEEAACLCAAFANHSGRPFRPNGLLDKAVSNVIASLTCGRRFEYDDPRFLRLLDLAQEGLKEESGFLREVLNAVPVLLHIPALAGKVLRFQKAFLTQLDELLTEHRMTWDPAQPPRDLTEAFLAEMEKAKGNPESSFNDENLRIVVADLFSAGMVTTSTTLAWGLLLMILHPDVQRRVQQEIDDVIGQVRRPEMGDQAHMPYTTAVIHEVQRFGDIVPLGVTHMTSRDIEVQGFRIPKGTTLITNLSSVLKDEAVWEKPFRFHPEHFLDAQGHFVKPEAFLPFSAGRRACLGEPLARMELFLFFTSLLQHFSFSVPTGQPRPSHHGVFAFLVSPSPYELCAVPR

Glucagon receptor [6] = molecular target: Glucagon receptor (Rattus norvegicus, UniProt P30082); experiment: Antagonist activity at rat GCGR assessed as inhibition of glucagon-induced cAMP accumulation; assay type: functional
Chain of Glucagon receptor (Rattus norvegicus, UniProt P30082) (P30082 whole entry): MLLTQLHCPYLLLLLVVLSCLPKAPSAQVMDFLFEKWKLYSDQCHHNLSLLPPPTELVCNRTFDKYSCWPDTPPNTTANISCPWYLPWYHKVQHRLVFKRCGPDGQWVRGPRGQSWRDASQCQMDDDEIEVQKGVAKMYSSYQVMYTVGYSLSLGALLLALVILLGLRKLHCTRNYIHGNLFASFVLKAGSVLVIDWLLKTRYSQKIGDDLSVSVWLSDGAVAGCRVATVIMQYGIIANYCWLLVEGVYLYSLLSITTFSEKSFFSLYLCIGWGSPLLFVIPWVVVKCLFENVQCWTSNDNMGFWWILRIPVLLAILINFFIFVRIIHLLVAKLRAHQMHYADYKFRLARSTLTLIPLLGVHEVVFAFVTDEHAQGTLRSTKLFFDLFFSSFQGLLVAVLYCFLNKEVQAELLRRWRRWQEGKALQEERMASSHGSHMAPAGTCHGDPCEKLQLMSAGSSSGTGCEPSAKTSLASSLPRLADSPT

Mus musculus [7] = experiment: Antidiabetic activity in transgenic mouse expressing human GCGR assessed as inhibition of glucagon-induced blood glucose excursion at 10 mg/kg, po administered 60 mins before glucagon challenge measured after 48 mins; assay type: functional, organism-based; design: dose 10 mg/kg
Method in brief: (§3)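 hGCGR transgenic mice (only functional receptor is human GCGR), 9 per group, given compound orally, then glucagon 15 µg/kg IP 60 min later (one arm dosed 30 mpk three hours before challenge); blood glucose monitored at 12, 24, 36 and 48 min after glucagon.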

[8] = Volume of distribution at steady state in rat at 1 mg/kg, iv and 2 mg/kg, po; assay type: ADME, organism-based; settings: in vivo, read-out: Vdss
[9] = Drug level in blood of transgenic mouse expressing human GCGR at 10 mg/kg, po after 45 mins; assay type: ADME, organism-based; design: dose 10 mg/kg, route oral; settings: read-out: Drug uptake
Method in brief: (§4)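 Blood drug concentration sampled in hGCGR transgenic mice during the oral glucagon-challenge pharmacodynamic assay at 45 and 120 min post dose, 10 and 30 mpk groups, n = 3 per group.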

[10] = Bioavailability in dog at 0.5 mg/kg, iv and 2 mg/kg, po; assay type: ADME, organism-based, Canis lupus familiaris; settings: in vivo
Mus musculus [11] = experiment: Antidiabetic activity in transgenic mouse expressing human GCGR assessed as inhibition of glucagon-induced blood glucose excursion at 30 mg/kg, po administered 60 mins before glucagon challenge measured after 48 mins; assay type: functional, organism-based; design: dose 30 mg/kg; method in brief: as §3
Rhesus monkey = experiment: Dose normalized AUC in rhesus monkey at 2 mg/kg, po; assay type: ADME, organism-based, Macaca mulatta; design: dose 2 mg/kg, route oral; settings: in vivo
Mus musculus [12] = experiment: In vivo occupancy of human GCGR transfected in mouse at 30 mg/kg, po after 1 hr; assay type: functional; method in brief: as §2
[13] = Antagonist activity at rhesus monkey GCGR assessed as inhibition of glucagon-induced cAMP accumulation; assay type: functional, Macaca mulatta
[14] = Plasma concentration in rhesus monkey at 0.3 mg/kg, po after 4 hrs; assay type: ADME, organism-based, Macaca mulatta; design: dose 0.3 mg/kg, route oral; method in brief: as §1
Rattus norvegicus = experiment: Dose normalized AUC in rat at 2 mg/kg, po; assay type: ADME, organism-based; design: dose 2 mg/kg, route oral; settings: in vivo
[15] = Plasma concentration in rhesus monkey at 1 mg/kg, po after 4 hrs; assay type: ADME, organism-based, Macaca mulatta; design: dose 1 mg/kg, route oral; method in brief: as §1
[16] = Bioavailability in rat at 1 mg/kg, iv and 2 mg/kg, po; assay type: ADME, organism-based; settings: in vivo
[17] = Cmax in rat at 2 mg/kg, po; assay type: ADME, organism-based; design: dose 2 mg/kg, route oral; settings: in vivo
[18] = Cmax in dog at 2 mg/kg, po; assay type: ADME, organism-based, Canis lupus familiaris; design: dose 2 mg/kg, route oral; settings: in vivo
[19] = Drug level in blood of transgenic mouse expressing human GCGR at 30 mg/kg, po after 120 mins; assay type: ADME, organism-based; design: dose 30 mg/kg, route oral; settings: read-out: Drug uptake; method in brief: as §4
[20] = Drug level in blood of transgenic mouse expressing human GCGR at 10 mg/kg, po after 120 mins; assay type: ADME, organism-based; design: dose 10 mg/kg, route oral; settings: read-out: Drug uptake; method in brief: as §4
Homo sapiens = species: Homo sapiens; experiment: Binding affinity to human sodium channel up to 10 uM
[21] = Half life in dog at 0.5 mg/kg, iv and 2 mg/kg, po; assay type: ADME, organism-based, Canis lupus familiaris; settings: in vivo
[22] = Half life in mouse at 1 mg/kg, iv and 2 mg/kg, po; assay type: ADME, organism-based; settings: in vivo
Canis familiaris [23] = experiment: Cardiotoxicity in dog assessed as effect on cardiovascular parameters at 1 to 10 mg/kg, iv after 30 mins; assay type: toxicity, organism-based, Canis lupus familiaris, Heart; design: dose 1-10 mg/kg, route intravenous; settings: in vivo, 0.5 h
Glucagon receptor [24] = molecular target: Glucagon receptor (Mus musculus, UniProt Q61606); experiment: Antagonist activity at mouse GCGR assessed as inhibition of glucagon-induced cAMP accumulation; assay type: functional
Chain of Glucagon receptor (Mus musculus, UniProt Q61606) (Q61606 whole entry): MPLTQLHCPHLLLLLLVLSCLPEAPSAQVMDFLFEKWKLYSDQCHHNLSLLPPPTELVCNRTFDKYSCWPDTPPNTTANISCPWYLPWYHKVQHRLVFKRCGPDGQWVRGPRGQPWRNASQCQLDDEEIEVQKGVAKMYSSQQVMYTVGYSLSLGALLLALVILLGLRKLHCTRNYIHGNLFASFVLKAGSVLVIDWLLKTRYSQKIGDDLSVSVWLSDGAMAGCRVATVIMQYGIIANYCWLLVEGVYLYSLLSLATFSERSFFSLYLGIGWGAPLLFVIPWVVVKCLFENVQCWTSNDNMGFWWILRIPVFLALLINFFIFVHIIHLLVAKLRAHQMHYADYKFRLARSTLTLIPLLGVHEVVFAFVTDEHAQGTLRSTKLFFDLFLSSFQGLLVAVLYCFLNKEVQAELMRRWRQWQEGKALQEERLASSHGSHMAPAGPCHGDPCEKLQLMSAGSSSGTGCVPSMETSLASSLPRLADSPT

Mus musculus [25] = experiment: Antihyperglycemic activity in streptozotocin-induced diabetes mouse model assessed as decrease in blood glucose AUC level at 10 mg/kg, po after 4 weeks; assay type: functional; settings: 672 h
Method in brief: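 Diabetic model: hGCGR transgenic mice on high-fat diet for eight weeks, streptozotocin-treated during the last four weeks; single oral dose, blood glucose AUC over 2–6 h measured.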

Glucagon receptor [26] = molecular target: T1, Glucagon receptor; experiment: Antagonist activity at human GCGR expressed in CHO cells assessed as inhibition of glucagon-induced cAMP accumulation; assay type: functional, cell-based
Method in brief: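 Inhibition of glucagon-induced cAMP accumulation in CHO cells transfected with human GCGR; IC50 derived, n given where replicated.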

Mus musculus [27] = experiment: In vivo occupancy of human GCGR transfected in mouse at 10 mg/kg after 1 hr; assay type: functional; method in brief: as §2
Cytochrome P450 3A4 = Cytochrome P450 3A4 (Homo sapiens, UniProt P08684); experiment: Inhibition of CYP3A4; assay type: ADME
Chain of Cytochrome P450 3A4 (P08684 whole entry): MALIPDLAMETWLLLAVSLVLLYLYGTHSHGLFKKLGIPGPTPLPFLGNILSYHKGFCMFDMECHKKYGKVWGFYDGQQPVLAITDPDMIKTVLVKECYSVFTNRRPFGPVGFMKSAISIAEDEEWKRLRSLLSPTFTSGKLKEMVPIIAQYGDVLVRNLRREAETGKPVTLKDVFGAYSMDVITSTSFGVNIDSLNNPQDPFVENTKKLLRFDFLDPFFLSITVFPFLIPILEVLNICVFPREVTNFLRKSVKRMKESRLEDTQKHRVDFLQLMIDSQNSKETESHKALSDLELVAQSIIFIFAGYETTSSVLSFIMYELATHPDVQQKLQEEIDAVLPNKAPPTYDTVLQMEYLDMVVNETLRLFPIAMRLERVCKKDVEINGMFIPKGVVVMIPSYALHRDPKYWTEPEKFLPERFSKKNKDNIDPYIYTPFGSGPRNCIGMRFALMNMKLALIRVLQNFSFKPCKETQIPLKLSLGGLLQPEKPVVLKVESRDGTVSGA

[28] = Plasma clearance in dog at 0.5 mg/kg, iv and 2 mg/kg, po; assay type: ADME, organism-based, Canis lupus familiaris
Uncharacterized protein = Uncharacterized protein (Canis lupus familiaris, UniProt A0A8I3N355); experiment: Antagonist activity at dog GCGR assessed as inhibition of glucagon-induced cAMP accumulation; assay type: functional
Chain of Uncharacterized protein (A0A8I3N355 whole entry): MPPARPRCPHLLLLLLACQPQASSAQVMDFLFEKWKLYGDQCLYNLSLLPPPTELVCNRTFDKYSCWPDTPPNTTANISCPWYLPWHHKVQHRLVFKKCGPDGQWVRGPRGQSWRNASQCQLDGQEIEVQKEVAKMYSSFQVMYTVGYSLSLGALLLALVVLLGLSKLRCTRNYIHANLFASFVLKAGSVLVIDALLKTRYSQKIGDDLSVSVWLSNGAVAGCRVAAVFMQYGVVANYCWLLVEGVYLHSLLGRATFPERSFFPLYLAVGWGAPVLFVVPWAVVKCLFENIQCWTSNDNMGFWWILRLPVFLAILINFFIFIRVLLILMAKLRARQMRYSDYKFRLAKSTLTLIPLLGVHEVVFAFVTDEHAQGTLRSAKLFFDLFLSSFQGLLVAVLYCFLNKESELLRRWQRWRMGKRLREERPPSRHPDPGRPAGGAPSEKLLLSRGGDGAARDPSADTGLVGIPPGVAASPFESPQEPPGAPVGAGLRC

Mus musculus [29] = experiment: In vivo occupancy of human GCGR transfected in mouse at 10 mg/kg, po after 1 hr; assay type: functional; method in brief: as §2
Cytochrome P450 2C9 = Cytochrome P450 2C9 (Homo sapiens, UniProt P11712); experiment: Inhibition of CYP2C9; assay type: ADME
Chain of Cytochrome P450 2C9 (P11712 whole entry): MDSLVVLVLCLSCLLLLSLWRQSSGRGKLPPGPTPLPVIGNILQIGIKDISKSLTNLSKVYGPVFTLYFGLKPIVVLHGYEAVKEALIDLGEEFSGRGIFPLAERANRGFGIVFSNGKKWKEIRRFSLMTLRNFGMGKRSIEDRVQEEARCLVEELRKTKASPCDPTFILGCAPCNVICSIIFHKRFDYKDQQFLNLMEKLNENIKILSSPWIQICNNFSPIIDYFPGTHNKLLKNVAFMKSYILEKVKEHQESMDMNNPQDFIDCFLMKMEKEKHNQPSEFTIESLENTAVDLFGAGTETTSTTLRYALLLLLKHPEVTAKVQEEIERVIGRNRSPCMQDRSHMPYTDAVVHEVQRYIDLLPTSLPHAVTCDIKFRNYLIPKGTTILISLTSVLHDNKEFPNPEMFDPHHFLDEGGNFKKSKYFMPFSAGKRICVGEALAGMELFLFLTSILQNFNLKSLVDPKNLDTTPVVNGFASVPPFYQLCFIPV

[30] = Half life in rat at 1 mg/kg, iv and 2 mg/kg, po; assay type: ADME, organism-based; settings: in vivo
[31] = Bioavailability in mouse at 1 mg/kg, iv and 2 mg/kg, po; assay type: ADME, organism-based; settings: in vivo
[32] = Plasma clearance in rhesus monkey at 0.5 mg/kg, iv and 2 mg/kg, po; assay type: ADME, organism-based, Macaca mulatta
Mus musculus [33] = experiment: Dose normalized AUC in mouse at 2 mg/kg, po; assay type: ADME, organism-based; design: dose 2 mg/kg, route oral; settings: in vivo
Mus musculus [34] = experiment: Antidiabetic activity in transgenic mouse expressing human GCGR assessed as inhibition of glucagon-induced blood glucose excursion at 30 mg/kg, po administered 3 hrs before glucagon challenge measured after 48 mins; assay type: functional, organism-based; design: dose 30 mg/kg; method in brief: as §3
Mus musculus [35] = experiment: In vivo occupancy of human GCGR transfected in mouse at 10 mg/kg after 8 hrs; assay type: functional; method in brief: as §2
[36] = molecular target: Glucagon-like peptide 1 receptor (Homo sapiens, UniProt P43220); experiment: Antagonist activity at human GLP1R expressed in CHO cells assessed as inhibition of glucagon-induced cAMP accumulation; assay type: functional, cell-based
Chain of Glucagon-like peptide 1 receptor (P43220 whole entry): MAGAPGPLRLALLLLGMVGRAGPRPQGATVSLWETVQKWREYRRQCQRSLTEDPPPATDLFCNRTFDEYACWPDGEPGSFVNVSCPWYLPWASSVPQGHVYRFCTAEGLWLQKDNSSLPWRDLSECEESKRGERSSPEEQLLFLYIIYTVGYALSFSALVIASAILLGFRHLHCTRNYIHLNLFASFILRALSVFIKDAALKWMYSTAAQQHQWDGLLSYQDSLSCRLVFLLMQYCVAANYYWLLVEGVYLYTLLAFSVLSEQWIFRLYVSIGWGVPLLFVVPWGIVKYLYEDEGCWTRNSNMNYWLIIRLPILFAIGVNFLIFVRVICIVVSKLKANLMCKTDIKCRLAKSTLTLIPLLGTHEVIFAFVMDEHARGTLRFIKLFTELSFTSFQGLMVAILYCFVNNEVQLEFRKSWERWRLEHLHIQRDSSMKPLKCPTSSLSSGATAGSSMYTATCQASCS

[37] = Drug level in blood of transgenic mouse expressing human GCGR at 30 mg/kg, po after 45 mins; assay type: ADME, organism-based; design: dose 30 mg/kg, route oral; settings: read-out: Drug uptake; method in brief: as §4

concentration at 4 h [1]: 8.8 µM
IC50 (Glucagon receptor [2]): 84 nM
concentration at 0.5 h [3]: 96 µM
AUC (Canis familiaris [4]): 27 µM·kg·h/mg
IC50 (Cytochrome P450 2D6): > 100000 nM
IC50 (Glucagon receptor [6]): 2600 nM
Vd [8]: 0.75 L/kg
concentration at 0.75 h [9]: 3.55 µM
bioavailability [10]: 46%
AUC (Rhesus monkey): 30 µM·kg·h/mg
IC50 [13]: 140 nM
concentration at 4 h [14]: 0.13 µM
AUC (Rattus norvegicus): 11 µM·kg·h/mg
concentration at 4 h [15]: 0.6 µM
bioavailability [16]: 57%
Cmax [17]: 1.6 µM
Cmax [18]: 7.7 µM
concentration at 2 h [19]: 14.2 µM
concentration at 2 h [20]: 3.35 µM
Activity (Homo sapiens): inactive
half-life [21]: 3.6 h
half-life [22]: 2.3 h
IC50 (Glucagon receptor [24]): 2000 nM
IC50 (Glucagon receptor [26]): 110 nM
IC50 (Cytochrome P450 3A4): 39000 nM
clearance [28]: 0.49 mL/min/kg
IC50 (Uncharacterized protein): 400 nM
IC50 (Cytochrome P450 2C9): 5800 nM
half-life [30]: 6.5 h
bioavailability [31]: 15%
clearance [32]: 0.68 mL/min/kg
AUC (Mus musculus [33]): 0.73 µM·kg·h/mg
IC50 [36]: > 10000 nM
concentration at 0.75 h [37]: 10.3 µM
SMILES: O=C(O)CCNC(=O)c1ccc(Cn2nc(-c3cc(Cl)cc(Cl)c3)cc2-c2ccc(OC(F)(F)F)cc2)cc1
Activity (Mus musculus [5]): 60%
inhibition (Mus musculus [7]): Active
inhibition (Mus musculus [11]): Active
Activity (Mus musculus [12]): 87%
Activity (Canis familiaris [23]): Non-toxic
inhibition in vivo at 10 mg/kg (Mus musculus [25]): 27%
Activity (Mus musculus [27]): 64%
Activity (Mus musculus [29]): 51%
inhibition (Mus musculus [34]): Active
Activity (Mus musculus [35]): 51%
